{
  "source": "paper PMC6996349",
  "about": "(Hepatology Communications, 2019)",
  "key": {"[1]": {"system": "subjects with elevated triglycerides", "conditions": "4 g/day oral; cited from earlier work"}, "[2]": {"system": "NASH patients", "conditions": "1.8 or 2.7 g/day, 1 year; cited from earlier work"}, "[3]": {"system": "ob/ob mice", "assay": "Glucose metabolism and insulin resistance in ob/ob mice", "type": "in vivo", "conditions": "for Glucose metabolism, effect: fenofibrate 100, pioglitazone 30 mg/kg/d in diet", "outline": "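Male ob/ob mice aged 6-8 weeks, n = 10/group, either untreated or given test compound at 135 mg/kg/d in the diet for 5 weeks. Reference-agent groups were also dosed in the diet. Blood glucose, insulin, HbA1c and HOMA-IR were measured after 4 weeks on tail-vein EDTA blood taken after a 4-h fast. Body weight was recorded between 8 and 9 am. Mean ± SEM; Kruskal-Wallis then Mann-Whitney U.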"}, "[4]": {"system": "NASH patients", "conditions": "PIVENS study; cited from earlier work"}, "[5]": {"system": "APOE*3Leiden.CETP mice", "assay": "Hepatic lipotoxic lipid species", "type": "in vivo", "conditions": "20 weeks, versus control", "outline": "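Male APOE*3Leiden.CETP mice aged 8-15 weeks on a high-fat diet (24% wt/wt lard, 1% wt/wt cholesterol), n = 12/group. Mice received daily corn-oil vehicle gavage or test compound at 112 mg/kg/d by oral gavage for 20 weeks, starting with the diet. Harvested livers underwent lipidomics and reduced/oxidized glutathione assays. Mean ± SEM; Kruskal-Wallis then Mann-Whitney U.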"}, "[6]": {"system": "APOE*3Leiden.CETP mice", "type": "in vivo", "outline": "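High-fat/cholesterol-fed male APOE*3Leiden.CETP mice aged 8-15 weeks, n = 12/group, given corn-oil vehicle or test compound at 112 mg/kg/d by daily oral gavage for 20 weeks. Liver cross sections were stained with H&E or sirius red and scored with an adapted human NASH grading system. Hepatic lipids were determined biochemically. Body weight was monitored regularly. Mean ± SEM; nonparametric group comparisons.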"}, "[7]": {"conditions": "20 weeks, icosabutate 112 mg/kg/d, rosiglitazone 13 mg/kg/d"}},
  "data": [
    {"smiles": "CC/C=C\\C/C=C\\C/C=C\\C/C=C\\C/C=C\\CCCC(=O)OCC", "note": "[EPA ethyl ester, eicosapentaenoic acid (EPA) ethyl ester]", "values": [
      {"measurement": "Major adverse cardiovascular events, effect", "setting": "[1]", "result": "markedly reduce"},
      {"measurement": "Effect on liver histology", "setting": "[2]", "result": "no effect"}
    ]},
    {"smiles": "CC(C)OC(=O)C(C)(C)Oc1ccc(C(=O)c2ccc(Cl)cc2)cc1", "note": "[fenofibrate]", "values": [
      {"measurement": "Plasma adiponectin, increase versus control", "setting": "[3]; after 4 weeks of treatment", "result": "neither fenofibrate nor icosabutate affected"},
      {"measurement": "Plasma insulin, change versus control", "setting": "[3]; after 4 weeks of treatment", "result": "less pronounced"},
      {"measurement": "Reduction of blood glucose AUC (0‐120 minutes) in oral glucose tolerance test", "setting": "[3]; after 5 weeks of treatment, 2 g/kg glucose, 4-hour fasted", "result": "less potent effect"},
      {"measurement": "Glucose metabolism, effect", "setting": "[3]", "result": "also improved glucose metabolism"}
    ]},
    {"smiles": "CCc1ccc(CCOc2ccc(CC3SC(=O)NC3=O)cc2)nc1", "note": "(stereo not shown) [pioglitazone]", "values": [
      {"measurement": "Plasma adiponectin, increase versus control", "setting": "[3]; after 4 weeks of treatment", "result": 4.5, "unit": "fold"},
      {"measurement": "HOMA‐IR, change versus control", "setting": "[3]; after 4 weeks of treatment, icosabutate 135, pioglitazone 30 mg/kg/d", "result": "−97", "unit": "%"},
      {"measurement": "Glucose metabolism, effect", "setting": "[3]", "result": "also improved glucose metabolism"},
      {"measurement": "Fibrosis, effect", "setting": "[4]", "result": "without change"},
      {"measurement": "Lobular inflammation, effect", "setting": "[4]", "result": "improvements"}
    ]},
    {"smiles": "CN(CCOc1ccc(CC2SC(=O)NC2=O)cc1)c1ccccn1", "note": "(stereo not shown) [rosiglitazone]", "values": [
      {"measurement": "Hepatic GSH:GSSG ratio, effect", "setting": "[5]", "result": "had no effect"},
      {"measurement": "Hepatic GSSG, effect", "setting": "[5]", "result": "had no effect"},
      {"measurement": "Hepatic concentration of FFAs, effect", "setting": "[5]", "result": "had no effect"},
      {"measurement": "Hepatic concentration of HETEs (11[R]‐, 12‐, 15[S] isomers), effect", "setting": "[5]", "result": "significant increase"},
      {"measurement": "Hepatic concentration of arachidonic acid, effect", "setting": "[5]", "result": "had no effect"},
      {"measurement": "Hepatic concentration of bile acids, effect", "setting": "[5]", "result": "had no effect"},
      {"measurement": "Hepatic concentration of ceramides, effect", "setting": "[5]", "result": "had no effect"},
      {"measurement": "Hepatic concentration of diacylglycerols (DAGs), effect", "setting": "[5]", "result": "had no effect"},
      {"measurement": "Fibrosis, effect", "setting": "[6]; 20 weeks", "result": "no change"},
      {"measurement": "Number of inflammatory cell aggregates, change versus control", "setting": "[6]; 20 weeks", "result": "−67", "unit": "%"},
      {"measurement": "Serum amyloid A, change versus control", "setting": "[6]; 20 weeks", "result": "−46", "unit": "%"},
      {"measurement": "Hepatic cholesterol ester, effect", "setting": "[6]; 20 weeks, biochemical analysis of intrahepatic lipids", "result": "significant reduction"},
      {"measurement": "Hepatocellular hypertrophy, change versus control", "setting": "[6]; [7]", "result": "did not significantly affect"},
      {"measurement": "Microvesicular steatosis, change versus control", "setting": "[6]; [7]", "result": "did not significantly affect"},
      {"measurement": "Serum amyloid A", "setting": "[6]; after 20 weeks of treatment, control 29.8 ± 5.0, mean ± SEM", "result": "16.1 ± 3.3"},
      {"measurement": "Plasma monocyte chemoattractant protein 1", "setting": "[6]; after 20 weeks of treatment, control 111.5 ± 17.1, mean ± SEM", "result": "65.1 ± 5.1"},
      {"measurement": "Body weight, change versus control", "setting": "[6]; week 16 and 20, data not shown", "result": "did not significantly increase"}
    ]}
  ]
}
